# Efflux pump mplx = antifungal efflux pump inhibition, Nile Red retention; 330,000 compounds, 0.44% hits; S. cerevisiae Candida pump triplex; inhibition, % at 10 µM;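 active = plate passing quality check with inhibition over a set limit, or well fluorescence over plate mean plus 4 SD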;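 note: Nile Red retained in pooled yeast measured as flow cytometry median fluorescence; higher means more Nile Red kept so more efflux inhibition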
# SR-BI DiI-HDL act = activators of SR-BI mediated HDL lipid uptake | CHO ldlA[mSR-BI] cells, DiI-HDL uptake fluorescence, 3 h; 100 = double the neutral-control signal | activation, % at 12.5 µM | 320,000 compounds, 0.096% hits | AID 504775;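 active = mean replicate activation of at least 60% and every replicate at or above 60%; inconclusive = mean or all-replicate condition met, but not both; inactive = mean below 60% and not all replicates reaching 60%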
#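 Test system: SR-BI-overexpressing, LDLR-lacking CHO cells; Also added: labelled HDL, 10 µg/mL; Measured by: bottom-read cell fluorescence after medium removal, ex 550/em 595 nm; Timing: 3 h uptake period with compound, 37 °C; Buffer or medium: F12, 0.5% BSA, 25 mM HEPES; Doses: single compound concentration, delivered by pin transfer.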
# CaV13 FRET inh = Disruptors of the CACNA1D IQ motif to Ca2+-dependent inactivation inhibitor domain association, primary screening, Förster resonance energy transfer in intact living … | 340,000 compounds, 0.098% hits | HEK cells, CFP/YFP FRET ICDI-IQ, plate reader, 10 min; percent FRET-ratio fall versus neutral wells | AID 743397 | inhibition, % at 12.3 µM;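 active = mean replicate inhibition of at least 30% and at least 1% of replicates passing that level; inconclusive = only one of the two criteria is met; inactive = neither criterion is met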
# SR-BI HDL uptake = mouse SR-BI HDL lipid transfer inhibition; 320,000 compounds, 0.96% hits; inhibition, % at 12.5 µM; AID 488896; ldlA[mSR-BI] CHO cells, DiI-HDL uptake fluorescence, 3 h;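 active = mean replicate inhibition of at least 70% and a set share of replicates each scoring 70 or more; inconclusive = meets just one of the two criteria; inactive = fails both criteria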
# Target sequence (Q61009 whole entry, looked up): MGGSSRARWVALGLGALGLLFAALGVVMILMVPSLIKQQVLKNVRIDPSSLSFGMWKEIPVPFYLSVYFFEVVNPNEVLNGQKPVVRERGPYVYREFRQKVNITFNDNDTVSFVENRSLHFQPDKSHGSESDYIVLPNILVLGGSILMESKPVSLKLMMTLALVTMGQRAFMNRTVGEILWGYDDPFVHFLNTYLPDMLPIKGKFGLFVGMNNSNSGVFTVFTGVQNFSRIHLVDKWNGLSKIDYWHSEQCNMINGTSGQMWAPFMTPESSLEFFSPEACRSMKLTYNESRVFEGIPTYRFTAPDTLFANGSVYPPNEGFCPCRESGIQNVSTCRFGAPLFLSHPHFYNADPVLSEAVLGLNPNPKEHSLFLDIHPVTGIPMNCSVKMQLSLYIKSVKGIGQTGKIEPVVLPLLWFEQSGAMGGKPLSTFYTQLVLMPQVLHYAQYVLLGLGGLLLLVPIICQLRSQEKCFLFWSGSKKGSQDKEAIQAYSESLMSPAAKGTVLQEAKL
# FN deposition inh = fibronectin deposition inhibition; inhibition, % at 12.6 µM; AH1F fibroblasts, Alexa488-fibronectin deposition fluorescence, overnight; AID 743247; 350,000 compounds, 0.086% hits;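 active = mean inhibition across replicates of 30% or more, regardless of how many single replicates reach that level; inconclusive = mean under 30% yet at least half of replicates reach 30%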
#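 Material: AH1F fibroblast monolayer depositing Alexa488-labelled fibronectin into matrix | Input: 10000 AH1F cells/well | Medium: DMEM plus 2% serum, read in PBS | Reagent: Alexa488-fibronectin, 24 nM final in well | Compound dosing: One dose per compound, pinned | Schedule: 1 h adhesion, overnight exposure | Measured by: Fluorescence at 485 nm excitation, 525 nm emission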
# Hits are given with their value; n = inactive; u = inconclusive; x = no result given. An excerpt weighted towards active compounds, which were near 1.2% of everything screened.
SMILES,Efflux pump mplx,SR-BI DiI-HDL act,CaV13 FRET inh,SR-BI HDL uptake,FN deposition inh
O=C(Nc1ccc(F)cc1)c1cc(-c2ccncc2)nc2c(Cl)cccc12,n,n,n,n,n
COc1cc(-c2cc(C(=O)Nc3ccc(S(N)(=O)=O)cc3)c3ccccc3n2)cc(OC)c1OC,n,x,n,x,n
O=C(C[C@H]1CC[C@@H]2[C@H](COC[C@@H](O)CN2C(=O)Nc2ccc(Cl)c(Cl)c2)O1)NCc1ccc(Cl)cc1,x,x,x,x,n
O=C(O)COc1ccc(/C=N/NC(=O)c2ccc(-c3csc(Nc4ccc(Cl)cc4)n3)cc2)cc1,x,n,n,74,n
COc1ccc(C(=O)Nc2cccc(OC(=O)c3ccc(C)c(C)c3)c2)cc1,n,n,n,n,x
CCOc1ccccc1NC(=O)c1cc(Cl)ccc1NC(=O)c1ccco1,n,n,n,80.8,x
C[C@@H]1CCCCO[C@@H](CN(C)C(=O)Nc2ccccc2)[C@@H](C)CN([C@@H](C)CO)C(=O)c2cc(NS(=O)(=O)c3ccc(F)cc3)ccc2O1,x,x,x,x,n
OC(c1cc(C(F)(F)F)nc2c(Cl)cc(Cl)cc12)C1CCCCN1 (configuration not stated),n,66,n,n,n
COC(=O)c1c(NC(=O)Cc2ccccc2)sc(C)c1C,n,n,n,n,x
C/C(CC(=O)Nc1ccccn1)=N\NC(=O)c1ccccc1,n,x,x,x,x
COc1ccccc1NC(=O)c1cc(Cl)ccc1NC(=O)c1ccco1,n,n,x,n,x
Cc1ccc(S(=O)(=O)Nc2ccccc2F)cc1C(=O)NNC(=O)c1ccccc1O,n,n,n,n,n
CNC[C@H]1Oc2c(NS(C)(=O)=O)cccc2C(=O)N(C)C[C@H]1C,x,x,x,x,n
O=C(Nc1ccc(N2CCCC2)c(Cl)c1)c1cccc(-c2cc3ccccc3oc2=O)c1,n,n,n,86.6,n
CCN1/C(=C/C=C/c2sc3ccccc3[n+]2CC)Sc2ccccc21,n,722,x,n,x
CN1C(=O)c2cc(NC(=O)Nc3ccccc3)ccc2OC[C@@H]2O[C@H](CC(=O)O)CC[C@H]21,x,x,x,x,n
CCCC(=O)Nc1ccc2c(c1)C(=O)N(C)[C@H]1CC[C@@H](CC(=O)NCc3ccccc3F)O[C@@H]1CO2,x,x,x,x,n
CC1CCCCN1Cc1c(O)ccc2c(=O)c(-c3nc4ccccc4s3)coc12 (configuration not stated),n,n,44,n,n
COc1ccc(NC(=O)c2ccc(NC(=O)c3ccco3)cc2)c(OC)c1,n,n,n,81.5,n
COC(=O)N(C)C[C@H]1OCc2cn(nn2)CCCC(=O)N([C@@H](C)CO)C[C@H]1C,x,x,x,x,n
CO[C@@H]1CN(C)C(=O)c2cc(NS(=O)(=O)c3cccc(F)c3)ccc2OC[C@H](C)NC[C@H]1C,x,x,x,x,n
O=C(/C=C/c1ccco1)Oc1cc(Br)cc(/C=N/NC(=O)c2ccccc2O)c1,n,n,n,133.7,n
COCCOC(=O)c1c(C)n(C)c2ccc(OC(=O)c3c(OC)cccc3OC)cc12,n,397,n,n,n
COc1ccc(CCNC(=O)c2cc([N+](=O)[O-])cc([N+](=O)[O-])c2)cc1OC,n,n,n,72.9,n
CC(C)n1c(-c2ccc(N(C)C)cc2)nc2ccccc21,n,n,x,88,x
SMILES,Efflux pump mplx,SR-BI DiI-HDL act,CaV13 FRET inh,SR-BI HDL uptake,FN deposition inh
Cc1ccc(C2=NS(=O)(=O)N(C)C(C(=O)Nc3cc(C)n(CC(=O)N4CCC(C)CC4)n3)=C2)cc1,n,n,n,86,n
CC(=O)N(C)C[C@H]1Oc2c(NS(C)(=O)=O)cccc2C(=O)N(C)C[C@@H]1C,x,x,x,x,n
CCc1nc2ccc(C(=O)Nc3ccc(NC(C)=O)cc3)cc2nc1CC,n,n,n,83.1,n
Cc1cccn2c(=O)c3cc(C(=O)NCCN4CCOCC4)c(=N)n(CCc4ccccc4)c3nc12,n,x,34,x,x
COc1cccc(CN2[C@H](CO)[C@@H](c3ccccc3)C23CN(Cc2ccccc2OC)C3)c1,x,x,x,x,n
O=C(NN=Cc1ccccc1O)c1cccc([N+](=O)[O-])c1,x,n,n,129,n
COc1ccc(-c2ccc3c(c2)[C@H]2[C@H](CCN2S(=O)(=O)c2ccc(OC)cc2)[C@H](CO)N3)cc1,x,x,x,x,n
COc1ccc(Nc2c([N+](=O)[O-])ccc3c2=NC2(CCCCC2)N=3)cc1,n,n,n,86,n
CCOc1ccccc1NC(=O)C(CC(C)C)NC(=O)C1CCCCC1 (configuration not stated),n,n,n,n,n
O=C(NCc1cccc2[nH]ccc12)C1CCC(=O)N(CCc2ccccc2)C1 (configuration not stated),n,120,n,n,n
COc1ccccc1-c1ccc2c(c1)[C@@H]1[C@@H](CCN1C(=O)c1ccc3c(c1)OCO3)[C@H](CO)N2,x,x,x,x,n
COc1ccccc1NC(=O)Cn1cnc2sc(C(=O)Nc3cc(OC)c(OC)c(OC)c3)c(C)c2c1=O,n,n,n,n,n
COc1ccc(C2=NN(C(=O)c3ccccc3)C(c3ccc(OC)c(OC)c3)C2)c(O)c1 (configuration not stated),x,n,n,n,n
Cc1cccc(N2CCN(C(=O)C3CCN(c4ncnc5c4nc4n5CCCCC4)CC3)CC2C)c1 (configuration not stated),n,n,n,71,n
Cc1cc(C)c(NS(=O)(=O)c2cccc3cccnc23)c(C)c1,n,n,n,n,x
CC(C)=CCc1c(O)cc2oc3c(CC=C(C)C)c(O)c(O)c(CC=C(C)C)c3c(=O)c2c1O,n,n,x,105,x
CO[C@@H]1CN(C)C(=O)c2cc(NC(=O)CC(F)(F)F)ccc2OC[C@@H](C)N(S(=O)(=O)c2cn(C)cn2)C[C@H]1C,x,x,x,x,n
COC(=O)c1cccc(NC(=O)c2ccco2)c1,n,n,x,n,x
CCOC(=O)C1=C(COC(=O)/C=C/c2cc(OC)c(OC)c(OC)c2)NC(=O)NC1C (configuration not stated),n,n,n,81,n
C[C@@H]1CN([C@H](C)CO)C(=O)Cc2cc(NC(=O)Cc3cn(C)c4ccccc34)ccc2O[C@@H]1CN(C)S(=O)(=O)c1cn(C)cn1,x,x,x,x,n
CCOc1ccc(NC(=O)CN2CCN(CC(=O)Nc3ccccc3OC)CC2)cc1,n,n,n,78.2,n
COc1cccc(/C=N/NC(=O)c2cc3cc([N+](=O)[O-])ccc3s2)c1O,n,n,n,126,n
CC(=O)c1ccc(-c2c(C)cc3oc(=O)cc(-c4ccccc4)c3c2C)cc1,n,n,n,n,x
C[C@@H]1CN(C)C(=O)c2cccc(N)c2O[C@H]1CN(C)S(C)(=O)=O,x,x,x,x,n
CC(C)CCn1c(CN2CC(C)OC(C)C2)nc2c1c(=O)n(C)c(=O)n2C (configuration not stated),n,n,37.2,n,n
SMILES,Efflux pump mplx,SR-BI DiI-HDL act,CaV13 FRET inh,SR-BI HDL uptake,FN deposition inh
CCOCCCNC(=S)N1CCCN(c2nc3cc(C)c(C)cc3cc2C#N)CC1,n,n,93.6,n,n
CC(C)NC(=O)N(C)C[C@@H]1Oc2ccc(NS(C)(=O)=O)cc2C(=O)N(C)C[C@@H]1C,x,x,x,x,n
Cn1c(CSc2nc3ccccc3s2)nc2ccccc21,n,n,n,n,n
CCC(=O)N(C)C[C@@H]1Oc2cc(-c3cccc(OC)c3)ccc2S(=O)(=O)N([C@@H](C)CO)C[C@@H]1C,x,x,x,x,n
NC(=S)N/N=C/c1ccc(C(F)(F)F)cc1,n,n,n,n,n
COC(=O)[C@H]1[C@H](CO)[C@H]2Cn3c(cccc3=O)[C@H]2N1C(=O)C1CCCC1,x,x,x,x,n

# Screening results as filed in PubChem BioAssay.
